Data on two compounds can be found in ChEMBL document CHEMBL1137786, “Design, synthesis, biological evaluation, and structure-activity relationship (SAR) discussion of dipeptidyl boronate proteasome inhibitors, part I: comprehensive understanding of the SAR of alpha-amino acid boronates” (J Med Chem, 2009).

The nature of experiment [1]: Inhibition of chymotrypsin-like activity of human 20s proteasome beta 5 subunit assessed as hydrolysis of fluorogenic substrate.
For another experiment, the system named is NCI-H460. Description: Cytotoxicity against human H460 cells after 72 hrs by MTT assay. The note with it: NCI-H460, 72 h. Format: functional, cell-based. The procedure, abridged:
(§1)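 BGC-823, KB, NCI-H460, HepG2 and SW-480 cells were maintained in RPMI 1640 with 10% FBS at 37 °C, 5% CO2. MTT added from a 5 mg/mL solution for 4 h at 37 °C. Formazan dissolved in DMSO after centrifugation, A540 read.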
(Tetrazolium dyes change colour on reduction, which living cells bring about.)

The subject of another experiment is SW480. In words: Cytotoxicity against human SW480 cells after 72 hrs by MTT assay. The note with it: SW480, 72 h. Format: functional, cell-based. The procedure, abridged:
as §1

A further experiment concerns SK-OV-3. In words: Cytotoxicity against human SKOV3 cells after 72 hrs by MTT assay. Format: functional, cell-based. The note with it: SK-OV-3, 72 h. The procedure, abridged:
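SKOV-3 cells were cultured in McCoy's 5A with 10% FBS at 37 °C, 5% CO2. MTT added from a 5 mg/mL solution for 4 h at 37 °C. Formazan dissolved in DMSO, absorbance measured at 540 nm.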

For a further experiment, the system named is A549. In words: Cytotoxicity against human A549 cells after 72 hrs by MTT assay. Format: functional, cell-based. The note with it: A549, 72 h. The procedure, abridged:
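A549 cells were cultured in F12-K with 10% FBS at 37 °C, 5% CO2. MTT from a 5 mg/mL solution added for 4 h at 37 °C. Medium removed after centrifugation, formazan taken up in DMSO, read at 540 nm.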

The next experiment relates to HeLa. In words: Cytotoxicity against human HeLa cells after 72 hrs by MTT assay. Format: functional, cell-based. The procedure, abridged: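 HeLa cells were cultured in EMEM with 10% FBS at 37 °C, 5% CO2. MTT added from a 5 mg/mL solution for 4 h at 37 °C. Plates centrifuged, formazan dissolved in DMSO, A540 read.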
The subject of the next experiment is KB. In words: Cytotoxicity against human KB cells after 72 hrs by MTT assay. In kind it is functional, cell-based. The procedure, abridged:
as §1

The next experiment deals with HepG2. Description: Cytotoxicity against human HepG2 cells after 72 hrs by MTT assay. Format: functional, cell-based. To be noted: HepG2, 72 h. The method in brief:
as §1

A further experiment deals with BGC-823. Description: Cytotoxicity against human BGC823 cells after 72 hrs by MTT assay. In kind it is functional, cell-based. The note with it: BGC-823, 72 h. The procedure, abridged: as §1
The test system of a further experiment is HL-60. Description: Cytotoxicity against human HL60 cells after 72 hrs by MTT assay. In kind it is functional, cell-based. To be noted: HL-60, 72 h. The procedure, abridged: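 HL-60 cells grown in IMDM with 20% FBS at 37 °C, 5% CO2. MTT added from a 5 mg/mL solution for 4 h at 37 °C. Plates centrifuged, medium discarded, formazan dissolved in DMSO, absorbance read at 540 nm.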

Another experiment deals with U-266. Description: Cytotoxicity against human U266 cells after 72 hrs by MTT assay. The note with it: U-266, 72 h. Format: functional, cell-based. The method in brief: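 U266 myeloma cells were grown in RPMI 1640 with 15% FBS at 37 °C, 5% CO2. MTT added from a 5 mg/mL solution for 4 h at 37 °C. Plates centrifuged, formazan dissolved in DMSO, absorbance at 540 nm.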

One may read the IC50 as the concentration that inhibits the measured activity by half. `CC(C)C[C@H](NC(=O)[C@H](Cc1ccccc1)NC(=O)[C@H]1CCCc2ccccc21)B(O)O`: the IC50 in experiment [1] was determined as 1.2 nM; with NCI-H460, 36 nM; in the experiment with SW480, 30 nM; with SK-OV-3, 40 nM; with A549, 38.5 nM; with HeLa, 37.5 nM. Further, the IC50 in the experiment on KB was 70 nM; in the experiment on HepG2 it was 60 nM; with BGC-823, 580 nM; in the experiment on HL-60, 9.55 nM; in the experiment with U-266, 2.28 nM.

As to `CC(C)C[C@H](NC(=O)[C@H](Cc1ccccc1)NC(=O)c1cccc2c1CCCC2)B(O)O`, the IC50 was 1.6 nM in [1]; 21.5 nM with NCI-H460; 30 nM with SW480; 60 nM in the experiment with SK-OV-3; 40.5 nM in the experiment with A549; 23.2 nM with HeLa. Besides, the IC50 came out at 9.8 nM in the experiment with KB; 13.1 nM with HepG2; 1210 nM in the experiment on BGC-823; 9.25 nM with HL-60; 2.95 nM with U-266.
